TRPC4 agonist = activators of mouse TRPC4 channel, primary screen, Fluo4 calcium, HEK293 TRPC4beta/mu-opioid cells. Short transient receptor potential channel 4 (Mus musculus), Q9QUQ5. Fluo4 calcium fluorescence; active compounds read high. B-score at 10 µM. 310,000 tested, 0.49% active;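 active = B-score above 5 SD of library B-scores, and initial fluorescence ratio not above library mean plus 5 SD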;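 also: positive B-score marks a calcium rise read as TRPC4 activation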
Target sequence (Q9QUQ5 whole entry, looked up): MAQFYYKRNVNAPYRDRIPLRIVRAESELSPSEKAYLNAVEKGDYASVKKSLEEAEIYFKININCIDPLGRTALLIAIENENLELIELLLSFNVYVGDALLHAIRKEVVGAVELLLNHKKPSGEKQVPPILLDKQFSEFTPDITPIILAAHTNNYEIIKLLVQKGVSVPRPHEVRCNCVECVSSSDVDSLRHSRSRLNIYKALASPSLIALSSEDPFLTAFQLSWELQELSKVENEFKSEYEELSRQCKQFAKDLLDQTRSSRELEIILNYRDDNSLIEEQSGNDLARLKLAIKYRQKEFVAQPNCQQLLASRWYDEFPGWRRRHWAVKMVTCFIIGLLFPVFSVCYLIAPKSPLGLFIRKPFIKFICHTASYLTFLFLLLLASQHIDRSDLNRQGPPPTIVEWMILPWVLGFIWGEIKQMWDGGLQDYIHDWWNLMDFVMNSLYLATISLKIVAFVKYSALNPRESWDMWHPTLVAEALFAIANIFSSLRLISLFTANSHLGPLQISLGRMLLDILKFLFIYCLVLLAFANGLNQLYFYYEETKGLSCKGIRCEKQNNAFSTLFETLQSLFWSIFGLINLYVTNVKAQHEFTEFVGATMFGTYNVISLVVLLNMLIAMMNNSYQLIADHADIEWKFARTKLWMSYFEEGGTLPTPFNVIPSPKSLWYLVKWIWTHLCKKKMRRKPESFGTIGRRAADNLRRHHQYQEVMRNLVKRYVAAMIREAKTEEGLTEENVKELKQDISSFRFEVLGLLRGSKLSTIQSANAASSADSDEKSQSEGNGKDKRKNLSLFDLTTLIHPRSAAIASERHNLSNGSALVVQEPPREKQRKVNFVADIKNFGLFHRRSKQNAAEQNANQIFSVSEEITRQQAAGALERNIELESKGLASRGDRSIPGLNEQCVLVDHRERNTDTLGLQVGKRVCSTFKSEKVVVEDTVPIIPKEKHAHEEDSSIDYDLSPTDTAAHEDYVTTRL
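Incubation: 45 min room-temperature Fluo4 loading, 110 s read / System: HEK293 cells stably co-expressing mouse TRPC4beta and mu-opioid receptor / Signal: Fluo4 fluorescence, kinetic / Control set: buffer (low) and maximal DAMGO (high) / Measure: integrated baseline-normalised fluorescence ratio, converted to per-well B score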
TRPC4 block = inhibitors of mouse TRPC4 channel, primary screen, Fluo4 calcium, HEK293 TRPC4beta/mu-opioid cells | Short transient receptor potential channel 4 (Mus musculus), Q9QUQ5 | DAMGO-evoked Fluo4 calcium flux; active compounds read low | B-score at 10 µM | 300,000 tested, 0.39% active | AID 2247, 2010;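 active = B-score over 3 SD under the library average, no early fluorescence shift, positive overall ratio signal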
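Assay system: TRPC4beta/mu-opioid receptor HEK293 cell line; compound dosing: single concentration per test compound; detection: Fluo4 Ca2+ flux fluorescence; evaluation: per-well B score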
TRPC4 potent = positive allosteric modulators of TRPC4, primary screen, cell-based, mouse TRPC4beta, HEK293 mu-opioid, Fluo-4 calcium; Short transient receptor potential channel 4 (Mus musculus), Q9QUQ5; DAMGO EC20, Fluo-4 Ca2+ flux; active compounds read high; B-score at 10 µM; 310,000 tested, 0.42% active; AID 2227, 2009;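 active = B-score of calcium response area above 5 SD of library B-scores, with initial fluorescence ratio within 5 SD of library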
TRPC6 activator = mouse TRPC6 channel activators, primary screen, cell-based, HEK293, membrane potential dye. B-score at 10 µM. AID 2550, 2010. HEK293-TRPC6 membrane potential dye fluorescence; active compounds read high. 310,000 tested, 0.13% active. Short transient receptor potential channel 6 (Mus musculus), Q61143;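 active = B-score of the integrated fluorescence ratio above library mean plus 3 SD, and starting fluorescence ratio within library mean plus 5 SD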;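 also: higher score means more depolarization so channel activation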
TRPC6 inhibitor = mouse TRPC6 channel inhibitors, primary screen, cell-based, HEK293, membrane potential dye; ACh-evoked depolarization; active compounds read low; B-score at 10 µM; 310,000 tested, 1.1% active; AID 2553, 2010;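 active = B-score under library mean minus 3 SD, initial fluorescence not abnormally high, positive integrated signal ratio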;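 also: B-score derived from integrated fluorescence ratio over the kinetic read; more negative B-score means stronger inhibition of depolarization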
TRPC4 sel inh 2 = second selectivity test of TRPC6 inhibitors: effect on mouse TRPC4. HEK293 TRPC4/MOR, membrane potential dye fluorescence; channel activated by saturating DAMGO dose. shares compounds with TRPC6 inhibitor. inhibition, % at 10 µM. 920 tested, 42% active. AID 2776;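 active = compounds whose fluorescence signal differed from control wells by over 3 SD, either direction, in both duplicate plates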
TRPC4 spec = mouse TRPC4 modulation by TRPC6 hits, confirmation, selectivity assay for TRPC6 inhibitor project, cell-based, HEK293 TRPC4/mu-opioid, membrane potential dye; shares compounds with TRPC6 inhibitor; membrane potential fluorescence; activity change, negative = inhibition, % at 10 µM; 920 tested, 61% active; AID 2777, 2010;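 active = rise or fall in signal beyond 3 SD of buffer-only wells in both replicate plates, either sign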;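 also: integrated kinetic ratio of fluorescence range over baseline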
HEK293 MPD ctr 2-1 = nonspecific membrane potential effects, parental HEK293, confirmation, counter-screen for TRPC6 inhibitor project, cell-based, second counter screen; shares compounds with TRPC6 inhibitor; parental HEK293 membrane potential dye fluorescence; maximal acetylcholine challenge after compound addition; signal change vs control, % at 10 µM; 920 tested, 31% active; AID 2779, 2010;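 active = membrane potential signal moving either way by over 3 SD of the maximum-effect control, in both duplicate plates, meaning non-specific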
HEK293 MPD ctr-1 = membrane potential modulation in parental HEK293, confirmation, counter-screen for TRPC6 inhibitor project, cell-based; shares compounds with TRPC6 inhibitor; parental HEK293 membrane potential dye fluorescence; membrane potential signal change, % at 10 µM; 920 tested, 60% active; AID 2780, 2010;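 active = membrane potential signal shifting up or down by more than 3 SD of buffer-only wells, on both duplicate plates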
HEK293 MPD ctr-2 = parental HEK293 membrane potential modulation, confirmation, counter-screen for TRPC6 modulator project, cell-based | shares compounds with TRPC6 inhibitor | membrane potential dye fluorescence | membrane potential signal change, % at 10 µM | 2,400 tested, 51% active | AID 488924, 2010;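 active = membrane potential signal moves up or down beyond 5 SD from buffer-only wells, on both duplicate plates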
HEK293 MPD ctr 2-2 = second counter-screen for TRPC6 modulators: effect in parental HEK293 cells; shares compounds with TRPC6 inhibitor; AID 488926; 2,400 tested, 14% active; inhibition, % at 10 µM; membrane potential dye fluorescence; after compound, maximal acetylcholine stimulation;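 active = membrane potential signal drops by more than 5 SD from the mean control signal, in both duplicate plates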
TRPC4 ctr mod = TRPC4 modulation by TRPC6 hit compounds, confirmation, selectivity assay for TRPC6 modulator project, cell-based, HEK293 TRPC4/mu-opioid, membrane potential dye, mouse; 2,400 tested, 69% active; membrane potential fluorescence; shares compounds with TRPC6 inhibitor; percent change from control (negative = decrease, positive = increase), % at 10 µM; AID 488927, 2010;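 active = membrane potential signal moved up or down beyond 5 SD of buffer control wells, in both duplicate plates, actives on both sides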
TRPC4/MOR inh 2 = second check of whether TRPC6 modulators also affect mouse TRPC4; 2,400 tested, 55% active; shares compounds with TRPC6 inhibitor; inhibition, % at 10 µM; HEK293 TRPC4/mu-opioid, membrane potential dye fluorescence; stimulated with maximal-effect DAMGO;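 active = drop in membrane potential signal beyond 5 SD of the control wells in both duplicate plates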;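 also: TRPC4 counter screen for TRPC6 hits run under conditions tuned for TRPC6 not TRPC4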
TRPC6 block conf = mouse TRPC6 channel inhibitors, confirmation, HEK293 cells, membrane potential dye, duplicate; shares compounds with TRPC6 inhibitor; ACh-evoked depolarization; inhibition, % at 10 µM; 3,300 tested, 43% active;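 active = fluorescence ratio falls more than 5 SD below the full-stimulation control mean, in both duplicate runs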;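 also: integrated fluorescence ratio of peak minus minimum over baseline after agonist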
TRPC6 act conf = mouse TRPC6 channel activators, confirmation, HEK293 cells, membrane potential dye, duplicate. shares compounds with TRPC6 inhibitor. HEK293-TRPC6 membrane potential dye fluorescence, FDSS. activation, % at 10 µM. 2,800 tested, 11% active;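 active = ratio signal rise beyond 5 SD above unstimulated control wells' mean, seen in both duplicate runs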
Each line names hits and unclear results; the compound was inactive in the other large screens (follow-up assays come after a bar, where shown). An excerpt weighted towards active compounds, which were near 2.3% of everything screened.

Cc1ccsc1C(=O)C1CCCN(Cc2cccn2-c2ccc(Cl)cn2)C1 (stereo not drawn)	TRPC6 inhibitor -6 | HEK293 MPD ctr-2 inactive | HEK293 MPD ctr 2-2 inactive | TRPC4 ctr mod inactive | TRPC4/MOR inh 2 90% | TRPC6 block conf 54%
Cc1ccc(CCNC(=O)CCn2c(=O)c3cccn3c3ccc(F)cc32)cc1	none
N=c1c(C(=O)NCC2CCCO2)cc2c(=O)n3ccccc3nc2n1Cc1ccccc1 (stereo not drawn)	TRPC6 inhibitor -7.4 | HEK293 MPD ctr-2 -125% | HEK293 MPD ctr 2-2 78% | TRPC4 ctr mod -28% | TRPC4/MOR inh 2 38% | TRPC6 block conf 45% | TRPC6 act conf inactive
Nc1ccc(N=Nc2ccccc2O)c(N)c1	TRPC6 inhibitor -6.5 | HEK293 MPD ctr-2 -174% | HEK293 MPD ctr 2-2 inactive | TRPC4 ctr mod 28% | TRPC4/MOR inh 2 98% | TRPC6 block conf inactive | TRPC6 act conf inactive
Oc1ccc(Cl)cc1Cc1cc(Cl)ccc1O	TRPC6 inhibitor -5.1 | HEK293 MPD ctr-2 inactive | HEK293 MPD ctr 2-2 69% | TRPC4 ctr mod -12% | TRPC4/MOR inh 2 63% | TRPC6 block conf 66% | TRPC6 act conf inactive
CCN(CC)CCSc1nnc2c3cc(C)ccc3n(Cc3ccccc3)c2n1	TRPC6 inhibitor -7.1 | TRPC4 sel inh 2 27% | TRPC4 spec 14% | HEK293 MPD ctr 2-1 inactive | HEK293 MPD ctr-1 -213% | TRPC6 block conf inactive | TRPC6 act conf inactive
Cc1nc(Nc2cc(F)ccc2C)c2nnn(Cc3ccccc3)c2n1	none
Cc1nc(Nc2ccncc2)c2oc3ccccc3c2n1	TRPC6 inhibitor -6.4 | HEK293 MPD ctr-2 106% | HEK293 MPD ctr 2-2 113% | TRPC4 ctr mod 11% | TRPC4/MOR inh 2 inactive | TRPC6 block conf 56% | TRPC6 act conf inactive
CCOC(=O)c1c(NC(=O)c2ccc(S(=O)(=O)N(C)CC3CCCO3)cc2)sc2c1CCN(C)C2 (stereo not drawn)	TRPC6 inhibitor -5.24 | HEK293 MPD ctr-2 167.0% | HEK293 MPD ctr 2-2 inactive | TRPC4 ctr mod -29.5% | TRPC4/MOR inh 2 inactive | TRPC6 block conf inactive | TRPC6 act conf inactive
CC(C)CCOC(=O)C[N+](C)(C)CCOC1CC2CCC1(C)C2(C)C (stereo not drawn)	TRPC6 inhibitor -5.7 | HEK293 MPD ctr-2 155% | HEK293 MPD ctr 2-2 inactive | TRPC4 ctr mod 34% | TRPC4/MOR inh 2 34% | TRPC6 block conf 48%
CCOc1ccc(CCNC(=O)C2CCCN(S(=O)(=O)N3CCOCC3)C2)cc1OCC (stereo not drawn)	none
O=C(CN1CCS(=O)(=O)CC1)N/N=C/c1cccc(C(F)(F)F)c1	TRPC6 inhibitor -5.3 | HEK293 MPD ctr-2 inactive | HEK293 MPD ctr 2-2 inactive | TRPC4 ctr mod inactive | TRPC4/MOR inh 2 inactive | TRPC6 block conf inactive | TRPC6 act conf inactive
CCOC(=O)N1CCC(N2CCN(CCC(C)C)C(CCO)C2)CC1 (stereo not drawn)	TRPC6 inhibitor -7.6 | TRPC4 sel inh 2 inactive | TRPC4 spec 9.0% | HEK293 MPD ctr 2-1 -4.0% | HEK293 MPD ctr-1 1.5% | TRPC6 block conf 64%
CN(C)c1nc(C=C(C#N)C#N)c(Cl)n1-c1ccc(F)cc1	none
c1ccc(CN2CCC(Nc3nc(-c4cccnc4)nc4ccccc34)CC2)cc1	TRPC6 inhibitor -6.3 | HEK293 MPD ctr-2 -294% | HEK293 MPD ctr 2-2 inactive | TRPC4 ctr mod -52% | TRPC4/MOR inh 2 66% | TRPC6 block conf 56% | TRPC6 act conf inactive
Cc1cc(C)cc(N=Cc2[nH]c3ccc(Br)c(Cl)c3c2O)c1	TRPC4 potent 11, TRPC6 activator 36 | HEK293 MPD ctr-2 inactive | HEK293 MPD ctr 2-2 inactive | TRPC4 ctr mod inactive | TRPC4/MOR inh 2 inactive | TRPC6 block conf inactive | TRPC6 act conf inactive
O=C(NCc1cccnc1)c1ccc(Br)o1	none
CN(C)CCn1c(=N)n(CC(O)c2ccc(Cl)c(Cl)c2)c2ccccc21 (stereo not drawn)	TRPC6 inhibitor -5.31 | HEK293 MPD ctr-2 inactive | HEK293 MPD ctr 2-2 inactive | TRPC4 ctr mod 57.5% | TRPC4/MOR inh 2 78.0% | TRPC6 block conf inactive | TRPC6 act conf inactive
CCOc1ccc(NC(=O)CN(C)C(=O)c2c(-c3ccccc3Cl)noc2C)cc1OCC	none
COCCCNCCCCOc1c(Cl)cc(C)cc1Br	none

From PubChem
